By EC50 is commonly meant the concentration giving half of the maximal effect. Broadly, the CC50 is the concentration giving 50% cytotoxicity.

Data set [1] relates to Venezuelan equine encephalitis virus. As to the kind of experiment: Antiviral activity against Venezuelan equine encephalitis virus TC83 infected in Vero 76 cells assessed as reduction in virus-induced cytopathic effect after 2 days by Celltiter-Glo reagent based assay. To be noted: TC83, Vero 76, 48 h. The class given is functional, organism-based. (In general: Cytopathic effects are the visible damage that an infection or toxin causes in cultured cells.)

The nature of data set [2]: Cytotoxicity against african green monkey Vero 76 cells after 3 days by Celltiter-Glo reagent based assay. Format: cell-based. To be noted: chlorocebus sabaeus, vero 76, 72 h. The method, boiled down: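 Vero 76 cells were seeded overnight at 12 000/well and given an 8-point 2-fold compound series (20 mM DMSO stock) in EMEM/10% FBS with no virus. Viability was read by CellTiter-Glo after 3 days relative to untreated cells. Run in duplicate; CC50 from a four-parameter logistic or sigmoidal fit.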
In general terms: Cellular ATP, detected with luciferase, serves as a proxy for viable cell number.

Data set [3] can be described thus: Selectivity index, ratio of CC50 for african green monkey Vero 76 cells to EC50 for Venezuelan equine encephalitis virus TC83. The note with it: read-out: Ratio CC50/EC50. The class given is toxicity, cell-based.

As for `CN1CCN(Cc2nc3ccc([N+](=O)[O-])cc3c(=O)n2-c2ccccc2F)CC1`, in data set [1], the concentration for a half-maximal effect (EC50) worked out at 0.8 µM. For the same compound, the CC50 in data set [2] was greater than 50 µM. In data set [3], the selectivity ratio was greater than 62.5.
In the case of `CN1CCN(C)/C(=N/c2cc(F)ccc2C(=O)Nc2ccccc2)C1`, the EC50 in data set [1] is greater than 25 µM. This compound registered a CC50 in data set [2] greater than 50 µM.
The corresponding values for `CCN1CCN(Cc2nc3ccc(S(=O)(=O)O)cc3c(=O)n2-c2ccccc2)CC1` are greater than 25 µM and greater than 50 µM.
With `CCN1CCN(Cc2nc3ccc(C(N)=O)cc3c(=O)n2-c2ccccc2)CC1`, the half-maximal effective concentration (EC50) in data set [1] is greater than 25 µM. This compound showed a half-maximal cytotoxic concentration (CC50) in data set [2] greater than 50 µM.
Turning to `CCN1CCN(Cc2nc3ccc(I)cc3c(=O)n2-c2ccccc2)CC1`, the EC50 in data set [1] came out at 17.1 µM. The same compound came in with a CC50 in data set [2] greater than 50 µM. Further, the selectivity ratio in data set [3] is greater than 2.9.
The matching figures for `COc1cccc(-n2c(CN3CCNCC3)nc3ccc([N+](=O)[O-])cc3c2=O)c1`: 5.1 µM, greater than 50 µM and greater than 9.8.
As for `CN(C)c1cccc(-n2c(CN3CCNCC3)nc3ccc([N+](=O)[O-])cc3c2=O)c1`, in data set [1], the half-maximal effective concentration (EC50) was greater than 25 µM. The compound further came in with a CC50 in data set [2] greater than 50 µM.
On to `CN1CCN(C)/C(=N/c2cc([N+](=O)[O-])ccc2C(=O)Nc2ccccc2)C1`, for which, in data set [1], the concentration for a half-maximal effect (EC50) is 8.4 µM. In data set [2], the cytotoxic concentration (CC50) was greater than 50 µM. Besides, the selectivity ratio in data set [3] is greater than 6.
Regarding `O=c1c2cc([N+](=O)[O-])ccc2nc(CN2CCN(c3ccccc3)CC2)n1-c1ccccc1F`, the EC50 in data set [1] is greater than 25 µM. In data set [2], this compound had a CC50 greater than 50 µM.
For `CCN1CCN(Cc2nc3ccc(-c4nnn[nH]4)cc3c(=O)n2-c2ccccc2)CC1`, the concentration for a half-maximal effect (EC50) in data set [1] was greater than 25 µM. The CC50 in data set [2] was greater than 50 µM.
The corresponding values for `O=C1CN(Cc2nc3ccc([N+](=O)[O-])cc3c(=O)n2-c2ccccc2F)CCN1` are greater than 25 µM and greater than 50 µM.
Take `CN1CCN(C)/C(=N/c2ccc(F)cc2C(=O)Nc2ccccc2)C1`: the concentration for a half-maximal effect (EC50) in data set [1] came to 6.4 µM. Moreover, the CC50 in data set [2] is greater than 50 µM. Also, in data set [3], the selectivity ratio is greater than 7.8.
The corresponding values for `CCN1CCN(Cc2nc3ccc([N+](=O)[O-])cc3c(=O)n2-c2cccc(F)c2)CC1` are 0.4 µM, greater than 50 µM and greater than 125.
The matching figures for `COC(=O)c1ccc(/N=C2\CN(C)CCN2C)c(C(=O)Nc2ccccc2)c1`: 2 µM, greater than 50 µM and greater than 25.
The corresponding values for `O=c1c2cc([N+](=O)[O-])ccc2nc(CN2CCOCC2)n1-c1ccccc1F` are 8.7 µM, greater than 50 µM and greater than 5.7.
As to `O=c1c2cc([N+](=O)[O-])ccc2nc(CN2CCCNCC2)n1-c1ccccc1`, the EC50 in data set [1] was 0.9 µM. The compound further showed a CC50 in data set [2] greater than 50 µM. For the same compound, the selectivity ratio in data set [3] was greater than 55.6.
Turning to `CC(C)NC(=O)c1cc([N+](=O)[O-])ccc1/N=C1\CN(C)CCN1C`, the concentration for a half-maximal effect (EC50) in data set [1] is greater than 25 µM. This compound also returned a CC50 in data set [2] greater than 50 µM.
In the case of `CCN1CCN(Cc2nc3ccc([N+](=O)[O-])cc3c(=O)n2C)CC1`, in data set [1], the 50% effective concentration (EC50) is greater than 25 µM. This compound also showed a cytotoxic concentration (CC50) in data set [2] greater than 50 µM.
On to `CCN1CCN(Cc2nc3ccc([N+](=O)[O-])cc3c(=O)n2-c2ccccc2)CC1`, for which, in data set [1], the 50% effective concentration (EC50) came out at 0.3 µM. In data set [2], this compound yielded a CC50 greater than 50 µM. For the same compound, the selectivity ratio in data set [3] was greater than 167.
The corresponding values for `O=c1c2cc([N+](=O)[O-])ccc2nc(CN2CCNCC2)n1-c1ccsc1` are 1.4 µM, greater than 50 µM and greater than 35.7.
The corresponding values for `CN1CCN(C)/C(=N/c2ccc([N+](=O)[O-])cc2C(=O)Nc2ccccc2F)C1` are 0.2 µM, greater than 50 µM and greater than 250.
The corresponding values for `CCN1CCN(Cc2nc3ccc([N+](=O)[O-])cc3c(=O)n2-c2ccc(F)cc2)CC1` are 0.8 µM, greater than 50 µM and greater than 62.5.
Take `O=c1c2cc([N+](=O)[O-])ccc2nc(CN2CCCCC2)n1-c1ccccc1F`: the concentration for a half-maximal effect (EC50) in data set [1] worked out at 4.7 µM. The compound also displayed a CC50 in data set [2] greater than 50 µM. For the same compound, in data set [3], the selectivity ratio was greater than 10.6.
On to `COc1ccccc1-n1c(CN2CCNCC2)nc2ccc([N+](=O)[O-])cc2c1=O`, for which the half-maximal effective concentration (EC50) in data set [1] is greater than 25 µM. In data set [2], this compound yielded a CC50 greater than 50 µM.
`O=c1c2cc([N+](=O)[O-])ccc2nc(CN2CCNCC2)n1-c1ccccc1F`: the half-maximal effective concentration (EC50) in data set [1] stood at 0.2 µM. For the same compound, the CC50 in data set [2] was greater than 50 µM. Moreover, the selectivity ratio in data set [3] was greater than 250.
The corresponding values for `CCN1CCN(Cc2nc3ccc(C#N)cc3c(=O)n2-c2ccccc2)CC1` are 1.1 µM, greater than 50 µM and greater than 45.5.
Turning to `CCN1CCN(Cc2nc3ccccc3c(=O)n2-c2ccccc2F)CC1`, the EC50 in data set [1] was greater than 25 µM. The compound also yielded a CC50 in data set [2] greater than 50 µM.
Turning to `CN1CCN(C)/C(=N/c2ccc([N+](=O)[O-])cc2C(=O)Nc2cccc(F)c2)C1`, the EC50 in data set [1] came out at 0.1 µM. The compound also displayed a 50% cytotoxic concentration (CC50) in data set [2] greater than 50 µM. Also, the selectivity ratio in data set [3] was greater than 500.
The corresponding values for `CC(C)N1CCN(Cc2nc3ccc([N+](=O)[O-])cc3c(=O)n2-c2ccccc2F)CC1` are 4.4 µM, greater than 50 µM and greater than 11.4.
Consider `CCN1CCN(Cc2nc3ccc([N+](=O)[O-])cc3c(=O)n2C(C)C)CC1`, for which, in data set [1], the EC50 was greater than 25 µM. In data set [2], the cytotoxic concentration (CC50) was greater than 50 µM.
Take `CN1CCN(C)/C(=N/c2ccc(C#N)cc2C(=O)Nc2cccc(F)c2)C1`: the EC50 in data set [1] came out at 0.8 µM. For the same compound, the CC50 in data set [2] is greater than 50 µM. Also, the selectivity ratio in data set [3] is greater than 62.5.
The matching figures for `COc1ccc(-n2c(CN3CCNCC3)nc3ccc([N+](=O)[O-])cc3c2=O)cc1`: 0.2 µM, greater than 50 µM and greater than 250.
`CCN1CCN(Cc2nc3ccc(C(=O)O)cc3c(=O)n2-c2ccccc2)CC1`: the half-maximal effective concentration (EC50) in data set [1] was greater than 25 µM. The compound further had a CC50 in data set [2] greater than 50 µM.
In the case of `CCN1CCN(Cc2nc3ccc([N+](=O)[O-])cc3c(=O)n2Cc2ccccc2)CC1`, in data set [1], the EC50 is greater than 25 µM. The compound further had a CC50 in data set [2] greater than 50 µM.
On to `CN1CCN(C)/C(=N/c2ccccc2C(=O)Nc2ccccc2)C1`, for which the EC50 in data set [1] is greater than 25 µM. In addition, in data set [2], the CC50 is greater than 50 µM.
On to `CCN1CCN(Cc2nc3ccc(C(F)(F)F)cc3c(=O)n2-c2ccccc2F)CC1`, for which the EC50 in data set [1] was greater than 25 µM. Besides, the 50% cytotoxic concentration (CC50) in data set [2] was greater than 50 µM.
For the compound `CCN1CCN(Cc2nc3ccc(C(=O)N(C)C)cc3c(=O)n2-c2ccccc2)CC1`, the half-maximal effective concentration (EC50) in data set [1] was greater than 25 µM. In addition, the CC50 in data set [2] was greater than 50 µM.
The matching figures for `CCN1CCN(Cc2nc3ccc(-c4ccccn4)cc3c(=O)n2-c2ccccc2)CC1`: greater than 25 µM and greater than 50 µM.
The matching figures for `CCN1CCN(Cc2nc3ccc(-c4cccnc4)cc3c(=O)n2-c2ccccc2)CC1`: greater than 25 µM and greater than 50 µM.
With `CN(C)c1ccc(-n2c(CN3CCNCC3)nc3ccc([N+](=O)[O-])cc3c2=O)cc1`, the EC50 in data set [1] was greater than 25 µM. Also, in data set [2], the cytotoxic concentration (CC50) is greater than 50 µM.
`CCN1CCN(Cc2nc3ccc([N+](=O)[O-])cc3c(=O)[nH]2)CC1`: the concentration giving a half-maximal response (EC50) in data set [1] is greater than 25 µM. In data set [2], the CC50 is greater than 50 µM.
Take `CCN1CCN(c2nc3ccc([N+](=O)[O-])cc3c(=O)n2-c2ccccc2)CC1`: in data set [1], the EC50 is greater than 25 µM. In data set [2], this compound gave a half-maximal cytotoxic concentration (CC50) greater than 50 µM.

Source of the values: ChEMBL document CHEMBL3352189 (J Med Chem, 2014).
